Where two headings read alike, the source gives them in different places.
Key:
[1] = target: T1, PhENR (Pyrococcus horikoshii, UniProt O58586); test: Stopped-flow reductive half reaction of PhENR; type: biochemical; settings: monophasic, 37 °C, 100 mM Tris-HCl pH 7.4
Outline: (§1)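 Anoxic stopped-flow at 37 °C in a glove box, single-mixing mode. Enzyme was mixed with NADPH or NADH at 0.4–10.0 mM in 100 mM Tris-HCl pH 7.4, with nitrogen-flushed buffers. Flavin reduction was monitored as A458 change with a diode-array detector.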

[2] = target: T2, TtENR (Thermus thermophilus, UniProt P83818); test: Stopped-flow reductive half reaction of TtENR; type: biochemical; settings: monophasic, 37 °C, 100 mM Tris-HCl pH 7.4
T2 sequence (P83818 1-178): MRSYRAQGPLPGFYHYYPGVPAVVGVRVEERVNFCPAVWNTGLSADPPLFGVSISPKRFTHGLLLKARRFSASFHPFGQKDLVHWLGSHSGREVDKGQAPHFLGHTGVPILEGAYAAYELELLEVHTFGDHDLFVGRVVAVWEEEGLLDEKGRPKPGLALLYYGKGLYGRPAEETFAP
Outline: as §1

[3] = target: T2, TtENR; test: Steady-state turnover; type: biochemical; settings: NADPH and dioxygen as substrates, 50 mM potassium phosphate pH 7.0, 75 °C
[4] = tested on: yeast OYE; settings: cited from earlier work; for rate of reduction of the flavin cofactor: biphasic kinetics
[5] = target: T1, PhENR; test: Biocatalytic transformations with PhENR; type: biochemical; settings: for acceptance as substrate: substrate scope
Outline: (§2)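 Substrate (10 mM) was reduced with NADH or NADPH (15 mM) and enzyme in 50 mM buffer. The initial aerobic screen used Tris-HCl at pH 7, 8 or 9. Optimised anaerobic runs used degassed buffer under an Ar flush: 50 mM phosphate for TtENR, 50 mM Tris-HCl for PhENR, both pH 7, with NADPH. Mixtures were shaken 24 h at 30 °C, 120 r.p.m., then EtOAc-extracted. Conversion was read by achiral GC, e.e. by chiral GC or HPLC. One substrate was given in DMF (1% final).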

[6] = target: T2, TtENR; test: Biocatalytic transformations with TtENR; type: biochemical; settings: for acceptance as substrate: substrate scope, Table 1
Outline: as §2

[7] = target: T2, TtENR; test: Stopped-flow reoxidation of reduced TtENR; type: biochemical; settings: air-saturated buffer
Outline: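 Enzyme in 50 mM potassium phosphate pH 7.0 was reduced anoxically with sodium dithionite, and excess dithionite was removed on a desalting column inside a glove box. Reduced enzyme was mixed in single-mixing stopped-flow at 37 °C with substrate at various concentrations or with air-saturated buffer. FMN reoxidation was followed at A458 by diode array. Curves were fitted with a two-exponential function.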

[8] = target: T1, PhENR; test: UV-visible difference titration of ligands with PhENR; type: binding
Outline: (§3)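 UV–visible difference titrations at 25 °C in tandem cuvettes. Putative ligand (enones, enals, a quinone or a hydroxybenzaldehyde) was added both to enzyme solution in the sample cell and to 50 mM Tris-HCl pH 7.5 buffer in the reference cell. Spectral changes were followed as a function of ligand concentration.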

[9] = target: T2, TtENR; test: UV-visible difference titration of ligands with TtENR; type: binding
Outline: as §3

[10] = target: yeast OYE; settings: read-out: dissociation constant (Kd); cited from earlier work

T1 sequence (O58586 whole entry): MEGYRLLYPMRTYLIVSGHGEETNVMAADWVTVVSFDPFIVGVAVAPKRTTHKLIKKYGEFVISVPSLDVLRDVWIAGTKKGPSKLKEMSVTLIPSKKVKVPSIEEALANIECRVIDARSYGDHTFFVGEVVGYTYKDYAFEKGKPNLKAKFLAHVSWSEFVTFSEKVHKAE

Compound	acceptance as substrate ([5]; Table 1)	acceptance as substrate [6]	Kd [8]	Kd [9]	also measured
NC(=O)C1=CN([C@@H]2O[C@H](COP(=O)(O)OP(=O)(O)OC[C@H]3O[C@@H](n4cnc5c(N)ncnc54)[C@H](OP(=O)(O)O)[C@@H]3O)[C@@H](O)[C@H]2O)C=CC1 [NADPH]					reductive rate (kred) [1]: 0.06 s⁻¹; reductive rate (kred) [2]: 0.15 s⁻¹; turnover rate kcat [3]: 0.36 s⁻¹; Km ([3]; read-out: KM(NADPH)): 50 µM; rate of reduction of the flavin cofactor ([4]; first printed rate): 1.18 s⁻¹; rate of reduction of the flavin cofactor ([4]; second printed rate): 0.3 s⁻¹
O=O [dioxygen]					kox, reoxidation of the cofactor [7]: 57 s⁻¹
O=C1C=CC(=O)C=C1 [1,4-benzoquinone]			1800 µM	580 µM	
NC(=O)C1=CN([C@@H]2O[C@H](COP(=O)(O)OP(=O)(O)OC[C@H]3O[C@@H](n4cnc5c(N)ncnc54)[C@H](O)[C@@H]3O)[C@@H](O)[C@H]2O)C=CC1 [NADH]					reductive rate (kred) [2]: 0.25 s⁻¹

The next lines start with results.

acceptance as substrate ([5]; Table 1)	acceptance as substrate [6]	Kd [8]	Kd [9]	Compound	also measured
good substrates	good substrates			CC1CC(=O)N(c2ccccc2)C1=O (racemic) [Compound 5b, rac-N-phenyl-2-methylsuccinimide]	stereopreference compared with typical OYEs [5]: inverted stereopreference; stereopreference compared with typical OYEs [6]: inverted stereopreference
good substrates	good substrates			CC/C=C(\C)C=O [Compound 3a, (E)-2-methylpent-2-enal]	conversion ([5]; Table 1): full conversion
accepted but at lower conversion rates	accepted but at lower conversion rates	76000 µM	40000 µM	O=C1C=CCCC1 [Compound 1a, 2-Cyclohexen-1-one]	Kd [10]: 32 µM; oxidative rate kox [4]: 102 s⁻¹
		36 µM	25 µM	O=Cc1ccc(O)cc1 [pHB, p-hydroxybenzaldehyde]	
good substrates	good substrates			CC(C)=CCCC(C)=CC=O (mixture of isomers) [Compound 4a, citral]	
good substrates	good substrates			CC1=CC(=O)CC(C)(C)C1=O [Compound 2a, 2,6,6-trimethylcyclohex-2-ene-1,4-dione]	stereopreference compared with typical OYEs [5]: inverted stereopreference; stereopreference compared with typical OYEs [6]: inverted stereopreference

Reference: article PMC4083419 (Nature Communications, 2014)
